Measurements from different studies.
Kir1 channel protein: Kir1 channel protein (Aedes aegypti, UniProt L0EQS9)
DRD4: D(4) dopamine receptor (DRD4, Homo sapiens, UniProt P21917)
PIK3CD: Phosphatidylinositol 4,5-bisphosphate 3-kinase catalytic subunit delta isoform (PIK3CD, Homo sapiens, UniProt O00329)
HTR5A: 5-hydroxytryptamine receptor 5A (HTR5A, Homo sapiens, UniProt P47898)

The Ki of `CC(C)=CCC/C(C)=C/CC/C(C)=C/CSc1ccccc1C(=O)O` is reported as 370 nM (Squalene synthase (Homo sapiens, UniProt P37268); enzyme activity, inhibitor).
The Kd of `CC[C@@H]1C(=O)OC[C@@H]1Cc1cncn1C` is reported as 26500 nM (Cytochrome P450 2E1 (CYP2E1, Homo sapiens, UniProt P05181); binding).
`O=S(=O)(c1ccc(Cl)cc1)N1CCN(c2ccc(C(F)(F)F)c(NCc3ccncc3)c2)CC1` has an IC50 of 4000 to 9000 nM (Kir1 channel protein; ion flux, inhibitor).
For `CC1=C(O)C(=O)OC1C` (stereo not drawn), the EC50 was 4500 nM (OR8D1 (Homo sapiens, UniProt Q8WZ84, del306-308); cAMP, agonist, luciferase).
The EC50 of `CCn1c(-c2nc3cc(C(=O)N4CCC[C@@H](N)C4)cc(OC)c3n2C)cc2cccnc21` is reported as greater than 50100 nM (Nuclear receptor subfamily 1 group I member 2 (NR1I2, Homo sapiens, UniProt O75469); reporter gene, agonist, luciferase).
For `Cc1cnc(-c2ccc(-c3ccc(NC(=O)Nc4c(F)cc(F)cc4F)cc3F)c3c2C(=O)NC3)[nH]1`, the Kd was 0.8 nM (Mast/stem cell growth factor receptor Kit (KIT, Homo sapiens, UniProt P10721); binding, competition with immobilised ligand).
With `O=C1c2ccccc2CCN1CCCCN1CCN(c2ccccn2)CC1` the Ki was 14.5 nM (DRD4; ligand displacement, radioligand).
The IC50 of `COc1ccc(F)cc1C(=O)NCc1ccc(-c2nn([C@@H](C)C(F)(F)F)c(N)c2C(N)=O)cc1` is reported as 12.6 nM (Tyrosine-protein kinase BTK (BTK, Homo sapiens, UniProt Q06187, C481R); phosphorylation in cells, inhibitor).
`COc1ccc(CCC2=NCCN2CCc2ccccc2)cc1` has a Ki of 501 nM (DRD4; ligand displacement, radioligand).
The Kd of `CCC(=O)N1CCC(C(=O)N(C)CC(=O)N2CCN(c3nc(-c4cnc(N)nc4C(F)F)nc(N4CCOCC4)n3)CC2)CC1` is reported as 4.9 nM (PIK3CD; binding, competition with immobilised ligand).
For `CS(=O)(=O)C1(CNCc2cccc3cccnc23)CC1`, the Ki was 41.7 nM (HTR5A; ligand displacement, radioligand).
`CCC(=O)N1CCC(C(=O)NCC(=O)N2CCN(c3nc(-c4cnc(N)nc4C(F)F)nc(N4CCOCC4)n3)CC2)CC1` gave a Kd of 1.6 nM (PIK3CD; binding, competition with immobilised ligand).
`CC[C@H](NC(=O)[C@H](CS(=O)(=O)CC1CC1)N[C@@H](c1ccc(F)cc1)C(F)(F)F)C(=O)C(=O)NC1CC1` has a Ki of 4.7 nM (Cathepsin F (Homo sapiens, UniProt Q9UBX1); enzyme activity, inhibitor, fluorescence; with preincubation).
The Ki of `CS(=O)(=O)C1(CNCc2ccc(Cl)c3cccnc23)CC1` is reported as 126 nM (HTR5A; ligand displacement, radioligand).
With `CS(=O)(=O)N1CCN(c2ccc([N+](=O)[O-])c(NCc3cccnc3)c2)CC1` the IC50 was 44000 nM (Kir1 channel protein; ion flux, inhibitor).
For `CC(C)c1nc2cc(OCCCCN3CCN(c4cccc5c4OCCO5)CC3)ccc2s1`, the Ki was 330 nM (HTR5A; ligand displacement, radioligand).
`COc1ccc(-c2nsc(NC(=O)[C@@H]3C[C@H]3C)c2C)cc1` gave an EC50 of greater than 25000 nM (Metabotropic glutamate receptor 8 (GRM8, Homo sapiens, UniProt O00222); calcium signal, agonist).
With `O=C1c2ccccc2CCN1CCCCN1CCN(c2cccc(Cl)c2Cl)CC1` the Ki was 773 nM (HTR5A; ligand displacement, radioligand).
`O=[N+]([O-])c1ccc(N2CCN(S(=O)(=O)c3ccc(F)cc3)CC2)cc1NCc1cccnc1` has an IC50 of 57 nM (Kir1 channel protein; ion current, inhibitor, patch clamp).
The IC50 of `C=CC(=O)Nc1cc(Nc2nccc(Nc3cc(Cl)c(F)cc3C(C)(C)O)n2)c(OC)cc1N1CC[C@@H](N(C)C)C1` is reported as 704 nM (Receptor tyrosine-protein kinase erbB-4 (ERBB4, Homo sapiens, UniProt Q15303); enzyme activity, inhibitor; with preincubation).
`CCS(=O)(=O)N1CCN(c2ccc([N+](=O)[O-])c(NCc3cccnc3)c2)CC1` gave an IC50 of 21000 nM (Kir1 channel protein; ion flux, inhibitor).
`CN1CCN(c2ccc(Nc3ncc4cc(C#N)c(=O)n(C5CCCC5)c4n3)cc2)CC1` gave an IC50 of greater than 10000 nM (Calcium/calmodulin-dependent protein kinase type 1 (CAMK1, Homo sapiens, UniProt Q14012); enzyme activity, inhibitor).
For `CC(=O)N[C@@H](Cc1ccccc1)C(=O)N1CCC[C@H]1C(=O)N1CCC[C@H]1C(=O)N1CCC[C@H]1C(=O)N1CCC[C@H]1C(=O)O`, the Kd was 800000 nM (Vasodilator-stimulated phosphoprotein (VASP, Homo sapiens, UniProt P50552); binding, fluorescence).
For `CCCCCCSC[C@H]1CN(Cc2c[nH]c3c(N)ncnc23)C[C@@H]1O`, the Ki was 0.085 nM (Aminodeoxyfutalosine nucleosidase (Helicobacter pylori, UniProt Q9ZMY2); enzyme activity, inhibitor, absorbance; pH 7.4).
